# Laboratory results as given in PubChem BioAssay.
# Active and inactive are the calls of the source.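 The calls were made as follows, unless noted: active = fluorescence slope after compound addition differing from the mean of all tested samples at 99.7% confidence, mostly higher but some lower; inactive = the rest.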
# Experiments:
# [1] = inhibitors of TNFa-induced NFkB p65 translocation, primary screen, imaging, HUVEC, MLSMR starter and 10KST1 sets (AID 438;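 active = inhibition above 20% together with a positive visual image hit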;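 also: compound added about 3h40 before a 20 min TNFalpha stimulation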;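 as to inhibition: signal is the nuclear over cytoplasmic p65 intensity ratio per well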); conditions: HUVEC TNFa-induced p65 nuclear translocation; cell count: measured here: nuclei count (cytotoxicity indicator), at 2.08 µM; inhibition: at 2 µM, stronger effect = higher value, 0% TNFa-plus-vehicle, 100% no-TNFa wells
# [2] = inhibitors of mutant huntingtin aggregation, primary screen, imaging, exon1htt(103Q)mCFP cells, high-content imaging (AID 483;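 active = visual image review flags a hit and inhibition of aggregation exceeds 20%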;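 also: compound exposure lasted 3 days before fixation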;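 as to nuclei count: percent of the per-plate median nuclei count of sample wells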); conditions: exon1htt(103Q)mCFP cell line, aggregate imaging, at 2 µM; inhibition of aggregation: stronger effect = higher value; nuclei count: measured here: cell count, toxicity
# [3] = inhibitors of E-selectin induction by TNFa, primary screen, imaging, HUVEC, immunofluorescence, MLSMR starter and 10KST1 sets (AID 487;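 active = visually confirmed hit in the image check and inhibition above 20%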;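 as to inhibition: signal is fraction of cell area covered by stained E-selectin grains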;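 as to nuclei count: 100% = median nuclei count of all wells on the same plate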); conditions: HUVEC TNFalpha-induced E-selectin immunofluorescence imaging, at 2 µM; inhibition: stronger effect = higher value; nuclei count: measured here: cell number, toxicity
# [4] = target: Voltage-gated potassium channel subunit beta-2 (Rattus norvegicus) (UniProt P62483); experiment: KvBeta enzyme negative modulators, primary screen, biochemical, NADPH fluorescence (AID 622;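 active = fluorescence slope higher than the sample average by over 3 SD, cut at about -0.22 in these data, passing the limit was not always enough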;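 also: slope of raw intensity against log time taken from 70 to 1610 s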); conditions: recombinant KvBeta, 4-cyanobenzaldehyde reduction, at 10 µM, stronger effect = higher value
# [5] = target: Voltage-gated potassium channel subunit beta-2 (Rattus norvegicus) (UniProt P62483); experiment: KvBeta positive modulators, primary screen, biochemical, NADPH fluorescence (AID 623;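 active = NADPH fluorescence slope more negative than the mean of all samples by about 3 SD, 99.7% confidence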;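 also: fluorescence intensity change per second fitted from 20 to 320 s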); conditions: Recombinant KvBeta, NADPH fluorescence decrease slope, 10 min; at 10 µM; stronger effect = lower value
# [6] = target: Muscarinic acetylcholine receptor M4 (Homo sapiens) (UniProt P08173); experiment: compounds altering M4/GIRK thallium flux, either direction, primary screen, M4 allosteric agonist project, cell-based, HEK293 M4/GIRK, BTC-AM (AID 625); conditions: at 10 µM, actives lie on both sides;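 also: thallium influx through GIRK channels coupled to M4 in HEK293 cells with BTC-AM dye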
# How it was run: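 Material: HEK293 cells with M4 receptor and GIRK channels; Times: cells overnight at 37 °C, BTC-AM loading 1 h, reads 2 min total; Technique: kinetic BTC-AM fluorescence sampled at 1 Hz, 10 s pre-addition baseline; Read-out basis: slope over 15–24 s of trace normalized to starting intensity; Controls: carbachol positive, DMSO negative.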
# [7] = inhibitors of Sendai virus-induced IRF3 signaling, primary screen, TLR/RLR signaling modifier project, cell-based, Sendai virus stimulus, luciferase, 10K MLSCN set (AID 602276;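 active = inhibition at or above 50% at 10 µM; inactive = inhibition below 50%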;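 also: firefly luciferase from ISG56 promoter only with Renilla not read in this screen; 0% = Sendai virus plus DMSO and 100% = medium plus DMSO without virus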); conditions: HEK293 RL24 IRF3 luciferase reporter, at 10 µM, stronger effect = higher value
# [8] = inhibitors of poly I:C-induced TLR3 signaling, primary screen, cell-based, poly I:C stimulus, luciferase, 10K MLSCN set (AID 602277;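 active = inhibition of the reporter signal at or above 50%; inactive = inhibition below 50%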); conditions: HEK293-TLR3 RL24 IRF3 luciferase reporter, at 10 µM, stronger effect = higher value
# Muscarinic acetylcholine receptor M4 (Homo sapiens), sequence (P08173 whole entry, looked up): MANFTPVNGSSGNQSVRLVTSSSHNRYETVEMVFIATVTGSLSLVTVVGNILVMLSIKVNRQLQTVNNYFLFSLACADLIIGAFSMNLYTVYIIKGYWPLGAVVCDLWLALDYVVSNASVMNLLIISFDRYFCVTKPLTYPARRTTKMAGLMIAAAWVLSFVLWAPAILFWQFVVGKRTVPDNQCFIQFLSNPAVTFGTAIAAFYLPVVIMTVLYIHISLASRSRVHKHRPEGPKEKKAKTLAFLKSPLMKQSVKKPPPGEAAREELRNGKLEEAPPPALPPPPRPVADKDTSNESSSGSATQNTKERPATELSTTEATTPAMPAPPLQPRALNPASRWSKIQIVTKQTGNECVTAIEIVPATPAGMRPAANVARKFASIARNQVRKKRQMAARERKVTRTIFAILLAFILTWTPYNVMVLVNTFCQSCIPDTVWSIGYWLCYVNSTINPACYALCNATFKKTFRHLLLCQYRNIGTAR
# Voltage-gated potassium channel subunit beta-2 (Rattus norvegicus), sequence (P62483 whole entry, looked up): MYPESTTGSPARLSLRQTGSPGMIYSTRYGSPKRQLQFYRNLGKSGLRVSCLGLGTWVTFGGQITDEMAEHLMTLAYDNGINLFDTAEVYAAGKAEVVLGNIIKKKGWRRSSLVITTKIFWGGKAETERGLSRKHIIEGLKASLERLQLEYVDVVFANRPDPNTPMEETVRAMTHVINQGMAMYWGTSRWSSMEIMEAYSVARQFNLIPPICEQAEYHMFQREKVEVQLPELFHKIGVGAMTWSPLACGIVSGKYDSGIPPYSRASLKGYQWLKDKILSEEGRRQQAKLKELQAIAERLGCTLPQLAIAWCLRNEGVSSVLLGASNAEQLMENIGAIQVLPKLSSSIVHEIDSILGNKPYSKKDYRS
SMILES,cell count [1],inhibition [1],inhibition of aggregation [2],nuclei count [2] [%],inhibition [3],nuclei count [3] [%],fluorescence slope [4],NADPH fluorescence slope [5],fluorescence slope [6],inhibition [7],inhibition [8]
CCOC(=O)CSc1nnc(-c2cccnc2)n1Cc1ccccc1,568,16.6% (inactive),10.1% (inactive),97.1,-105% (inactive),158,-0.576 (inactive),1.1e-05 (inactive),0.00573 (inactive),-4.13% (inactive),1.14% (inactive)
CCn1cc(C(=O)OCC(=O)OC2CC(C)CCC2C(C)C)c(=O)c2ccc(C)nc21 (stereo not drawn),519,-21.2% (inactive),2.5% (inactive),92.5,26.8% (inactive),104,-0.416 (inactive),-0.000351 (inactive),0.00567 (inactive),18.5% (inactive),5.31% (inactive)
O=C(Cc1c[nH]c2ccccc12)N1CCc2ccccc21,236,2.1% (inactive),6.4% (inactive),90,-28.8% (inactive),93.8,-0.582 (inactive),-1e-05 (inactive),0.00443 (inactive),-4.15% (inactive),-44.5% (inactive)
CCOCCn1cnc2sc(C(=O)Nc3nc(C)c(C(=O)OCC)s3)c(C)c2c1=O,785,-3.7% (inactive),2.9% (inactive),121,-9.6% (inactive),105,-0.26 (inactive),4.1e-06 (inactive),0.0063 (inactive),11.8% (inactive),-0.0117% (inactive)
CCSc1nc(O)c(CC)c(=O)n1C(C)CC (stereo not drawn),304,2.1% (inactive),-3.7% (inactive),112,-56.3% (inactive),111,-0.556 (inactive),-3.6e-05 (inactive),0.00478 (inactive),-0.896% (inactive),4.86% (inactive)
CSc1nsc(SCC(=O)N2CCc3ccccc32)n1,296,-3.5% (inactive),22.6% (inactive),83.6,-98.3% (inactive),112,-0.451 (inactive),1.5e-05 (inactive),0.005 (inactive),5.46% (inactive),-2.99% (inactive)
O=C(CSc1nc(-c2ccc(F)cc2)cs1)N1CCOCC1,311,9.3% (inactive),20.5% (inactive),95.1,-45.8% (inactive),93.6,-0.462 (inactive),2.4e-05 (inactive),0.00525 (inactive),-23.2% (inactive),-106% (inactive)
CCOC(=O)CSc1nnc(CNC(=O)c2ccc(S(=O)(=O)N3CCCC3)cc2)n1C,617,1.2% (inactive),1.3% (inactive),96.9,-54.4% (inactive),122,-0.58 (inactive),-8.2e-06 (inactive),0.00697 (inactive),12.8% (inactive),18.7% (inactive)
CCOC(=O)c1c(NC(=O)CSc2nc3c(c(=O)n(C)c(=O)n3C)n2C(C)C)sc(C)c1C,547,1.2% (inactive),17.1% (inactive),110,26.4% (inactive),82.3,-0.564 (inactive),-2.9e-05 (inactive),0.00617 (inactive),18% (inactive),20.6% (inactive)
CCOC(=O)c1ccccc1NC(=O)Cn1cnc2c(cnn2-c2ccc(OC)cc2)c1=O,705,-25.5% (inactive),-6.3% (inactive),108,-0.4% (inactive),101,-0.237 (inactive),-4.6e-06 (inactive),0.0067 (inactive),10.8% (inactive),22.8% (inactive)
Nc1cc(-c2ccccc2)ccc1O,329,6.3% (inactive),33.9% (active),88.4,-40.6% (inactive),103,-0.314 (inactive),-1.6e-05 (inactive),0.00771 (inactive),-0.254% (inactive),1.06% (inactive)
c1ccc(CCc2nn3c(Cn4cnc5ccccc54)nnc3s2)cc1,598,-3.3% (inactive),-18% (inactive),100,-29.5% (inactive),97.5,-0.53 (inactive),2.5e-05 (inactive),0.00554 (inactive),14.9% (inactive),-3.65% (inactive)
COC(=O)c1ccc(CSc2nc(-c3ccc(OC)cc3)nc3c2c(=O)n(C)c(=O)n3C)o1,487,8.9% (inactive),-0.5% (inactive),89.2,-5.9% (inactive),103,-0.409 (inactive),0.000102 (inactive),0.00884 (inactive),24% (inactive),30.6% (inactive)
CC1(C)CC(=O)c2c(O)cc(O)cc2O1,652,-15.6% (inactive),-5.4% (inactive),83.3,-55.7% (inactive),99.8,-0.482 (inactive),-4.2e-05 (inactive),0.00586 (inactive),5.4% (inactive),-1.77% (inactive)
COc1ccc(S(=O)(=O)N(C)c2ccc(C(=O)N3CCOCC3)cc2)cc1,321,-2.9% (inactive),-6.7% (inactive),105,-106% (inactive),129,-0.515 (inactive),-0.000149 (inactive),0.00412 (inactive),14.9% (inactive),16.7% (inactive)
CCCCC(NC(C)=O)c1nc2ccccc2n1CCC (stereo not drawn),294,-3.7% (inactive),24.6% (inactive),82.4,37.8% (inactive),94.3,-0.454 (inactive),-2.6e-05 (inactive),0.00541 (inactive),22.7% (inactive),16.8% (inactive)
O=C1CC(Cc2ccccc2)C(=O)N1CCc1ccc2c(c1)OCO2 (stereo not drawn),480,3.5% (inactive),-0.2% (inactive),110,-145% (inactive),127,-0.579 (inactive),-1.8e-05 (inactive),0.00603 (inactive),-0.603% (inactive),9.62% (inactive)
CC(C)(C)n1ncc2c(=O)n(CC(=O)NCc3ccco3)cnc21,421,4.8% (inactive),-12.5% (inactive),104,4.2% (inactive),112,-0.574 (inactive),3.5e-06 (inactive),0.00566 (inactive),-35.6% (inactive),-92% (inactive)
COCCNc1nc(SCC(=O)N2CCN(c3ccccc3)CC2)nc2ccccc12,462,4.1% (inactive),-53.8% (inactive),70.8,-188% (inactive),105,-0.395 (inactive),4.2e-05 (inactive),0.0054 (inactive),-2.13% (inactive),8.34% (inactive)
CC1N=C2c3ccccc3N=C(SCc3cc(=O)n4cc(Cl)ccc4n3)N2C1=O (stereo not drawn),346,7.6% (inactive),18.8% (inactive),102,32.4% (inactive),92.4,-0.478 (inactive),-0.0001 (inactive),0.00478 (inactive),13.1% (inactive),18.7% (inactive)
CCOC(=O)C1=C(C)N(C)C(C)=C(C(=O)OCC)C1c1cccnc1,366,-5.2% (inactive),-14.4% (inactive),93.8,-55.9% (inactive),115,-0.5 (inactive),-2.2e-05 (inactive),0.00631 (inactive),-2.74% (inactive),6.76% (inactive)
COc1ccc(CC(NC(C)=O)C(=O)NC2CCN(c3nc(C)cc(C)c3C#N)CC2)c(OC)c1 (stereo not drawn),750,-7.4% (inactive),-12.3% (inactive),121,-32.4% (inactive),112,-0.341 (inactive),-1.7e-05 (inactive),0.00702 (inactive),-9.6% (inactive),-9.61% (inactive)
CCC(Sc1ccc2nnc(-c3ccc(F)cc3)n2n1)C(=O)OC (stereo not drawn),562,-16.6% (inactive),25.1% (inactive),117,-73.4% (inactive),117,-0.185 (inactive),-7e-06 (inactive),0.00751 (inactive),17.3% (inactive),19.1% (inactive)
CCOc1ccccc1NC(=O)N1C2CCCC1CC(NC(=O)C1CC1)C2 (stereo not drawn),417,-3.2% (inactive),6.6% (inactive),110,-75.6% (inactive),97.6,-0.515 (inactive),4.4e-06 (inactive),0.00474 (inactive),17.1% (inactive),23.8% (inactive)
CC(=O)N1C(=O)C2(Nc3ccccc3N2)c2ccccc21,406,-4.3% (inactive),6.4% (inactive),108,20.6% (inactive),108,-0.283 (inactive),-1.3e-05 (inactive),0.00603 (inactive),-8.46% (inactive),9.54% (inactive)
O=C(c1ccc(S(=O)(=O)N2CCOCC2)cc1)N1CCc2ccccc2C1,401,-1% (inactive),-27.5% (inactive),103,-103% (inactive),118,-0.469 (inactive),-1.3e-05 (inactive),0.00485 (inactive),25.2% (inactive),18.8% (inactive)
Nc1nc(N)nc(-c2ccccc2)n1,402,6% (inactive),12% (inactive),91.3,22.3% (inactive),102,-0.599 (inactive),-3.3e-05 (inactive),0.00335 (inactive),13.8% (inactive),13.5% (inactive)
O=C(Nc1ccc(Cc2ccncc2)cc1)C1CC1,447,2.9% (inactive),-6.1% (inactive),100,-33.5% (inactive),118,-0.605 (inactive),2.8e-05 (inactive),0.00686 (inactive),7.94% (inactive),15.6% (inactive)
